Test results: PMC7616001 (Journal of medicinal chemistry, 2022)
Where two headings read alike, the source gives them in different places.

Tests used:
Cyclic voltammetry = format: physicochemical; details: acetonitrile, 0.1 M NEt4BF4
ROS level in HeLa cells = assay: H2DCF-DA intracellular ROS assay; format: cell-based, human; details: 10 μM, 1-8 h
Procedure, shortened: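 HeLa plated at 10 × 10^3 per well, grown overnight, then exposed to 10 μM test compound for 1, 2, 4 or 8 h. Washed with PBS and loaded with 10 μM H2DCF‑DA for 30 min. Washed again, phenol red‑free DMEM added, fluorescence read immediately. Three biological replicates.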

HeLa [1] = details: read-out: IC50 HeLa; 72 h continuous exposure, MTT assay; cited from earlier work
A2780 [2] = details: cited from earlier work
[3] = cited from earlier work
HeLa [4] = assay: MTT assay, 72 h continuous exposure, HeLa cells; format: cell-based, human; details: read-out: IC50 HeLa; 72 h continuous exposure, MTT assay
Procedure, shortened: (§1)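 Ovarian lines grown in RPMI with 10% FBS and 1% penicillin/streptomycin; A2780Cis kept on 2 μM cisplatin 3 days each week. HeLa grown in DMEM with the same supplements. 3 × 10^3 cells/well, overnight, then serial dilutions of DMSO stocks (final DMSO ≤0.1%); cisplatin stock in PBS. 72 h continuous exposure, MTT 0.5 mg/mL 3 h, formazan in DMSO, A570 normalised to untreated. IC50 from curves; ≥3 independent experiments.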

A2780 [5] = assay: MTT assay, 72 h continuous exposure, A2780 cells; format: cell-based, human; details: read-out: IC50 A2780; 72 h continuous exposure, MTT assay
Procedure, shortened: as §1

A2780cis [6] = assay: MTT assay, 72 h continuous exposure, cisplatin-resistant A2780Cis cells; format: cell-based, human; details: read-out: IC50 A2780cis; 72 h continuous exposure, MTT assay
Procedure, shortened: as §1

HeLa [7] = assay: 72 h crystal violet; format: cell-based, human; details: HeLa and A2780, 72 h
Procedure, shortened: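 Seeding and dosing as for MTT: 3 × 10^3 cells/well, overnight, final DMSO ≤0.1%, 72 h exposure. Wells washed with PBS and fixed in 4% paraformaldehyde for 15 min. Crystal violet stained, dried, dissolved in 96% ethanol and A570 read. IC50 derived from dose–response curves.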

HeLa cells [8] = assay: Intracellular distribution between nucleus and cytoplasm, ICP-MS; format: cell-based, human; details: 10 μM, 24 h exposure
Procedure, shortened: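 5 × 10^6 HeLa per 100 mm plate, grown overnight. Exposed 24 h to 10 μM test compound, with 10 μM cisplatin as comparator. PBS‑washed, trypsinised, counted. Nuclear and cytoplasmic fractions isolated with a commercial kit. Protein measured by BCA assay, metal by ICP‑MS. Three experiments of ≥3 replicates.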

HeLa cells [9] = assay: Annexin-V/PI dual staining flow cytometry; format: cell-based, human; details: 10 μM (0.7 × IC50/24h)
[10] = test system: PARP, p53, cleaved caspase 3 in HeLa cells; assay: Western blot of apoptosis-related marker proteins; format: cell-based, human; details: 24 h, cisplatin 10 μM, 1 at 1/4 × IC50 to IC50
Procedure, shortened: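 ~2 million HeLa per 60 mm dish, grown to 80–90% confluency, treated 24 h at 10, 20 or 40 μM. Lysed in RIPA buffer with protease inhibitors. Membranes blocked with 2% skim milk in 0.1% Tween 20 for 30 min. Primary antibody 1:1000 overnight at 4 °C; HRP secondary antibody.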

[11] = test system: MEF-Bax/Bak^+/+ and MEF-Bax/Bak^−/− cell lines; assay: Cytotoxicity in MEF-Bax/Bak+/+ versus MEF-Bax/Bak−/− cells; format: cell-based, murine
A2780cis [12] = details: A2780Cis versus wild-type A2780; cited from earlier work
[13] = read-out: IC50 in A2780 cells, reported antitumor activities

O=C(CC(=O)C(F)(F)F)[c-]1cccc1.[Fe+2].c1cc[cH-]c1 [Compound L1, 4,4,4-trifluoro-1-ferrocenylbutane-1,3-dione]
oxidation potential (vs Fc^+/0) (Cyclic voltammetry): 287 mV
intracellular ROS level (H2DCF-DA) (ROS level in HeLa cells): unable to elevate the level of intracellular ROS
IC50 (HeLa [1]): 23 µM
IC50 (A2780 [2]; read-out: IC50 A2780, 72 h, MTT assay): 11.4 ± 2 µM
pKa [3]: 6.5

N.N.[Cl][Pt][Cl] [cisplatin, reference compound]
IC50 (HeLa [4]): 3 ± 0.1 µM
IC50 (A2780 [5]): 0.8 ± 0.1 µM
IC50 (A2780cis [6]): 6.7 ± 0.1 µM
IC50 from CV assay compared to IC50 from MTT assay (HeLa [7]): comparable
metal content in nuclear fraction relative to cytoplasmic fraction (HeLa cells [8]): equally distributed between the cytoplasm and nucleus
AV^+/PI^− cells (early apoptosis) (HeLa cells [9]): 13.4%
apoptosis markers (PARP cleavage, p53, cleaved caspase 3) [10]: cleavage of PARP and sharp upregulation of P53 and cleaved caspase 3
IC50 in MEF-Bax/Bak^−/− compared to MEF-Bax/Bak^+/+ cells [11]: 2.5 fold
resistance factor, RF (A2780cis [12]): 9.7

O=C1[O][Pt]2([NH][C@@H]3CCCC[C@H]3[NH]2)[O]C1=O [oxaliplatin, reference compound]
IC50 (HeLa [4]): 2.1 ± 0.3 µM

[Ru(η^6-arene)(PTA)-(4,4,4-trifluoro-1-(4-chlorophenyl)-1,3-butanedionato)]
IC50 (A2780 [2]; [13]): 34.8 µM

[Ru(η^6-arene)Cl(curcuminato)]
IC50 (A2780 [2]; [13]): 23.4 µM
